Results: ChEMBL document CHEMBL4138220, “A fluorine scan of a tubulin polymerization inhibitor isocombretastatin A-4: Design, synthesis, molecular modelling, and biological evaluation” (Eur J Med Chem, 2018)
The source made the active and inactive calls. No cut-off for these calls is given here.

Target: T1, Tubulin (Homo sapiens) (UniProt P68371+Q9H4B7+P0DPH7+P68366+Q13509+Q71U36+P04350+Q3ZCM7+P07437+P68363+Q9BQE3+Q6PEY2+Q13885+Q9BVA1+Q9BUF5)
Experiment: Inhibition of tubulin polymerization in human U87MG cells assessed as formation of disorganized actin network at 10 nM after 24 hrs by Hoechst-33258 staining based inverted microscopy
Format: cell-based
Settings: not given
How it was run: (§1)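 U87-MG on chamber slides, 24 h with 5 or 10 nM, control 0.1% DMSO. Fixed in 2% paraformaldehyde, permeabilized with 0.25% Triton X-100, blocked with BSA/goat serum. Stained with mouse anti-β-tubulin overnight at 4°C, then Alexa 647 anti-mouse plus Hoechst 33258 for 2 h, then Alexa 488 phalloidin for F-actin. Imaged on an inverted microscope with a 60X oil objective.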

inhibition | Compound
Active | COc1ccc(C(=C(F)F)c2cc(OC)c(OC)c(OC)c2)cc1N

System: PBL
Experiment: Cytotoxicity against human PBL cells assessed as reduction in cell viability after 72 hrs by MTS assay
Format: cell-based
Settings: not given
How it was run: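 PBMCs from healthy donors were isolated on a Ficoll gradient and cultured overnight at 37°C in RPMI-1640 with 10% FCS. Non-adherent cells were set at 5 × 10⁵/mL with PHA 2.5 µg/mL (proliferating) or without it (quiescent). Serial dilutions 0.001–25 µM final (10 mM DMSO stocks) were applied for 72 h at 37°C, and viability was read by MTS.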

Compound | IC50 [nM]
COc1ccc(C(=C(F)F)c2cc(OC)c(OC)c(OC)c2)cc1N | > 10000
COc1ccc(/C=C\c2cc(OC)c(OC)c(OC)c2)cc1O [COMBRETASTATIN A4] | > 10000
C=C(c1ccc(OC(F)F)c(N)c1)c1cc(OC)c(OC)c(OC)c1 | > 10000

System: not listed separately
Experiment: Intrinsic clearance in human liver microsomes at 5 uM preincubated for 5 mins followed by NADPH addition measured after 45 mins by UPLC-MS/MS analysis
Format: ADME, microsome
Settings: read-out: CLH

microsomal CLint at 5 µM [µL/min/mg] | Compound
43 | COc1ccc(C(=C(F)F)c2cc(OC)c(OC)c(OC)c2)cc1N
13.6 | C=C(c1ccc(OC(F)F)c(N)c1)c1cc(OC)c(OC)c(OC)c1

System: not listed separately
Experiment: Induction of basal contraction tone in isolated Wistar rat aorta rings at 10 uM after 10 mins in presence K60 solution (reference value: 0.2 +/- 0.2%)
Format: tissue-based
Settings: not given

Activity [%] | Compound
2.1 | COc1ccc(C(=C(F)F)c2cc(OC)c(OC)c(OC)c2)cc1N
2.2 | C=C(c1ccc(OC(F)F)c(N)c1)c1cc(OC)c(OC)c(OC)c1

Compound | Activity [%]
COc1ccc(/C=C\c2cc(OC)c(OC)c(OC)c2)cc1O [COMBRETASTATIN A4] | 0.7

Target: T1, Tubulin (Homo sapiens)
Experiment: Inhibition of tubulin polymerization in human U87MG cells assessed as shrinkage of microtubule spindles at 10 nM after 24 hrs by Hoechst-33258 staining based inverted microscopy
Format: cell-based
Settings: not given
How it was run: as §1

inhibition | Compound
Active | COc1ccc(C(=C(F)F)c2cc(OC)c(OC)c(OC)c2)cc1N

System: HCT-116
Experiment: Antiproliferative activity against human HCT116 cells after 72 hrs by resazurin-based fluorescence assay
Format: functional, cell-based
Settings: HCT-116, 72 h

IC50 [nM] | Compound
0.9 | COc1ccc(C(=C(F)F)c2cc(OC)c(OC)c(OC)c2)cc1N
1 | C=C(c1ccc(OC(F)F)c(N)c1)c1cc(OC)c(OC)c(OC)c1

Target: T1, Tubulin (Homo sapiens)
Experiment: Inhibition of tubulin polymerization in human U87MG cells assessed as formation of disorganized microtubule network at 5 nM after 24 hrs by Hoechst-33258 staining based inverted microscopy
Format: cell-based
Settings: not given
How it was run: as §1

inhibition | Compound
Active | COc1ccc(C(=C(F)F)c2cc(OC)c(OC)c(OC)c2)cc1N

System: HCT-116
Experiment: Cell cycle arrest in human HCT116 cells assessed as accumulation at G2/M phase at 20 nM after 24 hrs by propidium iodide staining based flow cytometry
Format: functional
Settings: not given
How it was run: (§2)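 Exponentially growing HCT116 (RPMI 1640) or U87-MG (DMEM, 4.5 g/L glucose) cells, each medium with 10% FCS and 1% glutamine, treated 24 h at 20 nM in DMSO, with a DMSO control. DNA content measured by propidium iodide staining and flow cytometry.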

Compound | Activity
COc1ccc(C(=C(F)F)c2cc(OC)c(OC)c(OC)c2)cc1N | Active

System: not listed separately
Experiment: Metabolic stability in human plasma at 5 uM after 120 mins by UPLC-MS/MS analysis
Format: ADME, cell-free
Settings: read-out: Stability
How it was run: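 Compound at 5 µM in human plasma at 37°C, sampled from 0 to 120 min. Stopped with acetonitrile, centrifuged, supernatant dried under nitrogen and reconstituted in 0.2% formic acid water/methanol 75/25. Measured by UPLC-MS/MS as % remaining. Procaine was the positive control.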

remaining at 2 h, 5 µM [%] | Compound
100 | COc1ccc(C(=C(F)F)c2cc(OC)c(OC)c(OC)c2)cc1N
100 | C=C(c1ccc(OC(F)F)c(N)c1)c1cc(OC)c(OC)c(OC)c1

Target: T1, Tubulin (Homo sapiens)
Experiment: Inhibition of tubulin polymerization in human U87MG cells assessed as multinucleation at 10 nM after 24 hrs by Hoechst-33258 staining based inverted microscopy
Format: cell-based
Settings: not given
How it was run: as §1

inhibition | Compound
Active | COc1ccc(C(=C(F)F)c2cc(OC)c(OC)c(OC)c2)cc1N

System: K562
Experiment: Antiproliferative activity against human K562 cells after 72 hrs by resazurin-based fluorescence assay
Format: functional, cell-based
Settings: K562, 72 h
How it was run: (§3)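 CellTiter-Blue viability. Cells plated at 5 × 10^3 per well and cultured 24 h, then given compound in DMSO (under 0.1%) for 72 h. Resazurin added for 2 h, fluorescence read at ex 560/em 590 nm. […] Run in triplicate. U87-MG grown in DMEM (4.5 g/L glucose, 10% FCS, 1% glutamine). K562, K562R (doxorubicin-resistant), A549 and MCF7 grown in RPMI 1640 (10% FCS, 1% glutamine). All kept at 37 °C, 5% CO2.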

IC50 [nM] | Compound
0.4 | COc1ccc(C(=C(F)F)c2cc(OC)c(OC)c(OC)c2)cc1N
4 | C=C(c1ccc(OC(F)F)c(N)c1)c1cc(OC)c(OC)c(OC)c1

Compound | IC50 [nM]
COc1ccc(/C=C\c2cc(OC)c(OC)c(OC)c2)cc1O [COMBRETASTATIN A4] | 6

System: not listed separately
Experiment: Inhibition of sheep brain tubulin polymerization assessed as reduction in rate of microtubule assembly by DAPI-fluorescence based assay
Parameters: species or system Ovis aries
Settings: not given
How it was run: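 Sheep brain tubulin purified by two assembly–disassembly cycles, about 10 µM in buffer at pH 6.6 with MgCl2, EGTA and 1 mm GTP. Assembly followed continuously at 37 °C by DAPI fluorescence. IC50 is the concentration halving the maximum assembly rate versus no compound. Reference compounds run the same day. Average of three experiments.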

IC50 [nM] | Compound
2000 | COc1ccc(C(=C(F)F)c2cc(OC)c(OC)c(OC)c2)cc1N
400 | C=C(c1ccc(OC(F)F)c(N)c1)c1cc(OC)c(OC)c(OC)c1

Compound | IC50 [nM]
COc1ccc(/C=C\c2cc(OC)c(OC)c(OC)c2)cc1O [COMBRETASTATIN A4] | 2100

System: PBL
Experiment: Cytotoxicity against human PBL cells assessed as reduction in cell proliferation after 72 hrs by MTS assay
Settings: not given

Compound | IC50 [nM]
COc1ccc(C(=C(F)F)c2cc(OC)c(OC)c(OC)c2)cc1N | > 10000
COc1ccc(/C=C\c2cc(OC)c(OC)c(OC)c2)cc1O [COMBRETASTATIN A4] | 100 to 500
C=C(c1ccc(OC(F)F)c(N)c1)c1cc(OC)c(OC)c(OC)c1 | > 10000

System: A549
Experiment: Antiproliferative activity against human A549 cells after 72 hrs by resazurin-based fluorescence assay
Format: functional, cell-based
Settings: A549, 72 h

IC50 [nM] | Compound
2 | COc1ccc(C(=C(F)F)c2cc(OC)c(OC)c(OC)c2)cc1N
2.2 | C=C(c1ccc(OC(F)F)c(N)c1)c1cc(OC)c(OC)c(OC)c1

System: U-87 MG
Experiment: Cell cycle arrest in human U87MG cells assessed as accumulation at G2/M phase at 20 nM after 24 hrs by propidium iodide staining based flow cytometry
Format: functional
Settings: U-87MG ATCC
How it was run: as §2

Compound | Activity
COc1ccc(C(=C(F)F)c2cc(OC)c(OC)c(OC)c2)cc1N | Active

System: not listed separately
Experiment: Metabolic stability in human liver microsomes at 5 uM preincubated for 5 mins followed NADPH addition measured after 120 mins by UPLC-MS/MS analysis
Format: ADME, microsome
Settings: read-out: Stability

remaining at 2 h, 5 µM [%] | Compound
13.6 | COc1ccc(C(=C(F)F)c2cc(OC)c(OC)c(OC)c2)cc1N
3.3 | C=C(c1ccc(OC(F)F)c(N)c1)c1cc(OC)c(OC)c(OC)c1

System: A549
Experiment: Potency index, ratio of combretastatin A-4 IC50 to compound IC50 for antiproliferative activity against human A549 cells
Format: functional
Settings: not given

Compound | Ratio IC50
COc1ccc(C(=C(F)F)c2cc(OC)c(OC)c(OC)c2)cc1N | 90

System: MCF7
Experiment: Antiproliferative activity against human MCF7 cells after 72 hrs by resazurin-based fluorescence assay
Format: functional, cell-based
Settings: MCF7, 72 h
How it was run: as §3

IC50 [nM] | Compound
1.5 | COc1ccc(C(=C(F)F)c2cc(OC)c(OC)c(OC)c2)cc1N
2 | C=C(c1ccc(OC(F)F)c(N)c1)c1cc(OC)c(OC)c(OC)c1

Compound | IC50 [nM]
COc1ccc(/C=C\c2cc(OC)c(OC)c(OC)c2)cc1O [COMBRETASTATIN A4] | 8

System: not listed separately
Experiment: Increase in PGF2alpha-induced contractile response in isolated Wistar rat aorta rings at 10 uM after 10 mins
Format: tissue-based
Settings: not given
How it was run: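 Rat aortic rings 2–3 mm in PSS at 37°C, 95% O₂/5% CO₂, pH 7.4, isometric tension at 2 g resting force. Rings were kept if K60 contraction was ≥1.5 g and ACh (10 µM) relaxation ≥15%. Compound (10 µM) or DMSO 0.1% was given for 10 min, then cumulative PGF2α 1 nM–30 µM. Hill fits gave pD2 and Emax as % of K60. N = 6.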

pD2 | Compound
5.94 | COc1ccc(C(=C(F)F)c2cc(OC)c(OC)c(OC)c2)cc1N
5.87 | C=C(c1ccc(OC(F)F)c(N)c1)c1cc(OC)c(OC)c(OC)c1

Compound | pD2
COc1ccc(/C=C\c2cc(OC)c(OC)c(OC)c2)cc1O [COMBRETASTATIN A4] | 5.73

System: K-562R
Experiment: Antiproliferative activity against human K562R cells after 72 hrs by resazurin-based fluorescence assay
Format: functional, cell-based
Settings: not given
How it was run: as §3

IC50 [nM] | Compound
0.1 | COc1ccc(C(=C(F)F)c2cc(OC)c(OC)c(OC)c2)cc1N
0.15 | C=C(c1ccc(OC(F)F)c(N)c1)c1cc(OC)c(OC)c(OC)c1

Compound | IC50 [nM]
COc1ccc(/C=C\c2cc(OC)c(OC)c(OC)c2)cc1O [COMBRETASTATIN A4] | 23

System: not listed separately
Experiment: Metabolic stability in human liver microsomes at 5 uM after 120 mins in absence of NADPH by UPLC-MS/MS analysis
Format: ADME, microsome
Settings: read-out: Stability

remaining at 2 h, 5 µM [%] | Compound
< 5 | COc1ccc(C(=C(F)F)c2cc(OC)c(OC)c(OC)c2)cc1N
9 | C=C(c1ccc(OC(F)F)c(N)c1)c1cc(OC)c(OC)c(OC)c1

System: U-87 MG
Experiment: Antiproliferative activity against human U87 cells after 72 hrs by resazurin-based fluorescence assay
Format: functional, cell-based, U-87MG ATCC
Settings: not given
How it was run: as §3

IC50 [nM] | Compound
0.2 | COc1ccc(C(=C(F)F)c2cc(OC)c(OC)c(OC)c2)cc1N
0.6 | C=C(c1ccc(OC(F)F)c(N)c1)c1cc(OC)c(OC)c(OC)c1

Compound | IC50 [nM]
COc1ccc(/C=C\c2cc(OC)c(OC)c(OC)c2)cc1O [COMBRETASTATIN A4] | 3
